Active and inactive are the calls of the source. The rule behind the calls is not given here.
Experiments:
[1] = target: T1, Serine/threonine-protein kinase 3 (Homo sapiens, UniProt Q13188); test: Inhibition of recombinant His-tagged full-length MST2 (unknown origin) expressing in Escherichia coli assessed as MOB1a phosphorylation level incubated for 30 min in the presence of 100 uM ATP by immunoblot analysis
T1 sequence (Q13188 whole entry): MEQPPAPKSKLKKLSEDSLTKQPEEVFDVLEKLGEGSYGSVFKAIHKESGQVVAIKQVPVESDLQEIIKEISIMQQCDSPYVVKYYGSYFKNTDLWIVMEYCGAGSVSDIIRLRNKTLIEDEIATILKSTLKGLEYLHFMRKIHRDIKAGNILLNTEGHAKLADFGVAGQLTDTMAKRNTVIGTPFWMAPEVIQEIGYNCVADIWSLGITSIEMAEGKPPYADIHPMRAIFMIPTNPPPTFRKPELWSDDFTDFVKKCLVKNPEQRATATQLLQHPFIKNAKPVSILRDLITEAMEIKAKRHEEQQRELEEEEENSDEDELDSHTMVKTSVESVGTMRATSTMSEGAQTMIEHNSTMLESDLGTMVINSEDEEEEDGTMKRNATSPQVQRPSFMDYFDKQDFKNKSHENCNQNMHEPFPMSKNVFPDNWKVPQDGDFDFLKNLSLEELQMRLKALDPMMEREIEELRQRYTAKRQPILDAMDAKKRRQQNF

[2] = target: Mitogen-activated protein kinase kinase kinase 5 (Homo sapiens) (UniProt Q99683); test: Inhibition of ASK1 (unknown origin) assessed as remaining activity at 1 uM by Kinome scan method relative to control
Summary of the method: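 Active-site-dependent competition-binding (KINOMEscan) panel of 468 kinases, test compound at 1 μM (from a 10 mM DMSO stock). Read-out is ctrl% = (test signal − positive control signal)/(negative control signal − positive control signal) × 100. DMSO is the negative control (100%) and a control compound is the positive control (0%). Lower ctrl% means tighter binding.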

[3] = target: Calcium/calmodulin-dependent protein kinase type II subunit beta (Homo sapiens) (UniProt Q13554); test: Inhibition of CAMK2B (unknown origin) assessed as remaining activity at 1 uM by Kinome scan method relative to control
Summary of the method: (§1)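 Active-site-dependent competition-binding profiling (KINOMEscan) at 1 μM against a 468-kinase panel; compound supplied from a 10 mM DMSO stock. Read-out is ctrl% = (test signal − positive control signal)/(negative control signal − positive control signal) × 100. DMSO is the negative control (100%) and a control compound the positive control (0%). Lower ctrl% means tighter binding.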

[4] = target: CDK4/Cyclin D3 (Homo sapiens) (UniProt P11802+P30281); test: Inhibition of CDK4/cyclinD3 (unknown origin) assessed as remaining activity at 1 uM by Kinome scan method relative to control; assay type: protein-complex assay; summary of the method: as §1
[5] = target: Cyclin-dependent kinase-like 2 (Homo sapiens) (UniProt Q92772); test: Inhibition of CDKL2 (unknown origin) assessed as remaining activity at 1 uM by Kinome scan method relative to control; summary of the method: as §1
[6] = target: Tyrosine-protein kinase CSK (Homo sapiens) (UniProt P41240); test: Inhibition of CSK (unknown origin) assessed as remaining activity at 1 uM by Kinome scan method relative to control; summary of the method: as §1
Chain of Tyrosine-protein kinase CSK (Homo sapiens) (P41240 2-450 limits assumed): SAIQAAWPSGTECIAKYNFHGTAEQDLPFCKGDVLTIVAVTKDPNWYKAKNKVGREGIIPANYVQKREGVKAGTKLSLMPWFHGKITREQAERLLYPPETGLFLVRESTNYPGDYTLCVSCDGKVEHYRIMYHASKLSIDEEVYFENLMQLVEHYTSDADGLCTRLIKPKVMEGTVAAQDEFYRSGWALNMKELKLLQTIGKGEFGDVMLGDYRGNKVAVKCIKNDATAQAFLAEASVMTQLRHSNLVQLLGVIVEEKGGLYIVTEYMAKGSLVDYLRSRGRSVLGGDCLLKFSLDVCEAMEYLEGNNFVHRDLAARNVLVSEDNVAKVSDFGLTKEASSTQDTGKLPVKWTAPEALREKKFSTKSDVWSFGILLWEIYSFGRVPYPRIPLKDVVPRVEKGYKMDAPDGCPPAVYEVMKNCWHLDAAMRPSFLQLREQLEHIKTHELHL

[7] = target: Mitogen-activated protein kinase kinase kinase 12 (Homo sapiens) (UniProt Q12852); test: Inhibition of DLK (unknown origin) assessed as remaining activity at 1 uM by Kinome scan method relative to control
[8] = target: Dual specificity tyrosine-phosphorylation-regulated kinase 1B (Homo sapiens) (UniProt Q9Y463); test: Inhibition of DYRK1B (unknown origin) assessed as remaining activity at 1 uM by Kinome scan method relative to control
[9] = system: Epidermal growth factor receptor (Homo sapiens), P00533 [UNDEFINED MUTATION]; test: Inhibition of EGFR L747-E749del/A750P mutant (unknown origin) assessed as remaining activity at 1 uM by Kinome scan method relative to control
Chain of Epidermal growth factor receptor (Homo sapiens), P00533 [UNDEFINED MUTATION] (P00533 whole entry, looked up, stated change not applied): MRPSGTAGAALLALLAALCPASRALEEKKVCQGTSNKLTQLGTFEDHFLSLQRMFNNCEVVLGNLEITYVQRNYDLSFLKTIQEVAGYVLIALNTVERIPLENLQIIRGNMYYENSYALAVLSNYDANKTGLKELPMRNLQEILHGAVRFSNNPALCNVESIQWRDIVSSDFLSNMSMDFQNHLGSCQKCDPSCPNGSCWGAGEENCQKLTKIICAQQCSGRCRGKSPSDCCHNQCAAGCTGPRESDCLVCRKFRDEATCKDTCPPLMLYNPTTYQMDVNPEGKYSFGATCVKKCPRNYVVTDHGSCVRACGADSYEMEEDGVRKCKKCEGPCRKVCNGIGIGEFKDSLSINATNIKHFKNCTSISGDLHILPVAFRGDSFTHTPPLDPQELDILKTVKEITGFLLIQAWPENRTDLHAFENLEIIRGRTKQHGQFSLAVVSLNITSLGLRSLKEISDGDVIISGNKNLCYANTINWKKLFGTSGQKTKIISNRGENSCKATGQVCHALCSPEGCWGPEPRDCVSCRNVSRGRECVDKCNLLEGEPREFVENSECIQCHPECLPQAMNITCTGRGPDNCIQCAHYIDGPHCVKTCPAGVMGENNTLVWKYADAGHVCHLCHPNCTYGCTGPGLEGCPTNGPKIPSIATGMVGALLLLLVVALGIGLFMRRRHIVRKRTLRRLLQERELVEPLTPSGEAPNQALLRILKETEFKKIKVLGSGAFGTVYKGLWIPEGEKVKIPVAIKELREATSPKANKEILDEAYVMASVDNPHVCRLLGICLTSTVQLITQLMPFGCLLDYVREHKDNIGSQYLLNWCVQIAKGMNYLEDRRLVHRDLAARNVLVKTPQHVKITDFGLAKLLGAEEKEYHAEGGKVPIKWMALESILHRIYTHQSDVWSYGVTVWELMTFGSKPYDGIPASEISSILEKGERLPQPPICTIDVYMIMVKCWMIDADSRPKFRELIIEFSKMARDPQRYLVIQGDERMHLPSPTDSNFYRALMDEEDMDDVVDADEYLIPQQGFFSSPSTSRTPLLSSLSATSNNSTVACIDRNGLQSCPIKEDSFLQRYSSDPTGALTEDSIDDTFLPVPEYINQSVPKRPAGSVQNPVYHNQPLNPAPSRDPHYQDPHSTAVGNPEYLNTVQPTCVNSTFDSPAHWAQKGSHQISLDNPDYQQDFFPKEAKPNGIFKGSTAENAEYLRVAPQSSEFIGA

[10] = target: Serine/threonine-protein kinase MARK1 (Homo sapiens) (UniProt Q9P0L2); test: Inhibition of MARK1 (unknown origin) assessed as remaining activity at 1 uM by Kinome scan method relative to control
Chain of Serine/threonine-protein kinase MARK1 (Homo sapiens) (Q9P0L2 whole entry, looked up): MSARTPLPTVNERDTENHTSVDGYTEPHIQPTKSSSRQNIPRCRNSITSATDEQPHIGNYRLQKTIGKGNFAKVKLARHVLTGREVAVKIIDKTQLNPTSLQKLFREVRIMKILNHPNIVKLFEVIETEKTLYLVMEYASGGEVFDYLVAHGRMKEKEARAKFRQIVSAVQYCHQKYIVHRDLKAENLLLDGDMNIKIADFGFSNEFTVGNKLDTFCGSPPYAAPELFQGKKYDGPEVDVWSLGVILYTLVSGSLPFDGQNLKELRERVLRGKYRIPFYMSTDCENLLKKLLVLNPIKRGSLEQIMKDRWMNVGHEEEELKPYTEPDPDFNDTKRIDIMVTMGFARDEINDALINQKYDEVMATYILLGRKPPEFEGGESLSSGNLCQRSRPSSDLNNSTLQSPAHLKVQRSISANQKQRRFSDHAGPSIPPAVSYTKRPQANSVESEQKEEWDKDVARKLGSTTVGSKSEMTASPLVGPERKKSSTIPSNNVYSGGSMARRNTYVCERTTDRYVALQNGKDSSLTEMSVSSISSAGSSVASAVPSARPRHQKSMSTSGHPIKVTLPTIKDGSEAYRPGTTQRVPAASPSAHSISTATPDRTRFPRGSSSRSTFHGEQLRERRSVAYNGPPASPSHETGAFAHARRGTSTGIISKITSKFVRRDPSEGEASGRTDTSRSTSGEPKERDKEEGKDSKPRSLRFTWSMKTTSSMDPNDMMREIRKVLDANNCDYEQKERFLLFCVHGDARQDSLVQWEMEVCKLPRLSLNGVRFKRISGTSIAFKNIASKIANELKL

[11] = target: Dual specificity mitogen-activated protein kinase kinase 2 (Homo sapiens) (UniProt P36507); test: Inhibition of MEK2 (unknown origin) assessed as remaining activity at 1 uM by Kinome scan method relative to control
Chain of Dual specificity mitogen-activated protein kinase kinase 2 (Homo sapiens) (P36507 whole entry): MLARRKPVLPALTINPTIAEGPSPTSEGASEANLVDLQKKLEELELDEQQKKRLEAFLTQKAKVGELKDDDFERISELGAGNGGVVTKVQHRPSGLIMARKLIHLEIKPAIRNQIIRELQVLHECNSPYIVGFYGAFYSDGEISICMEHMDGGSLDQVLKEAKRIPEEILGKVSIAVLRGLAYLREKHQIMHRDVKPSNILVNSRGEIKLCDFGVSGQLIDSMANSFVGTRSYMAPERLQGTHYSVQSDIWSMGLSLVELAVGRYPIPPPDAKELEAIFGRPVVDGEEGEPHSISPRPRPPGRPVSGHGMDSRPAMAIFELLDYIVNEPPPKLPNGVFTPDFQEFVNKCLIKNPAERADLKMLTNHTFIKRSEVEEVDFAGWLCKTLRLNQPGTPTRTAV

[12] = target: Myosin-IIIb (Homo sapiens) (UniProt Q8WXR4); test: Inhibition of MYO3B (unknown origin) assessed as remaining activity at 1 uM by Kinome scan method relative to control
[13] = target: Serine/threonine-protein kinase 38-like (Homo sapiens) (UniProt Q9Y2H1); test: Inhibition of NDR2 (unknown origin) assessed as remaining activity at 1 uM by Kinome scan method relative to control
[14] = target: Serine/threonine-protein kinase PAK 1 (Homo sapiens) (UniProt Q13153); test: Inhibition of PAK1 (unknown origin) assessed as remaining activity at 1 uM by Kinome scan method relative to control
Chain of Serine/threonine-protein kinase PAK 1 (Homo sapiens) (Q13153 whole entry): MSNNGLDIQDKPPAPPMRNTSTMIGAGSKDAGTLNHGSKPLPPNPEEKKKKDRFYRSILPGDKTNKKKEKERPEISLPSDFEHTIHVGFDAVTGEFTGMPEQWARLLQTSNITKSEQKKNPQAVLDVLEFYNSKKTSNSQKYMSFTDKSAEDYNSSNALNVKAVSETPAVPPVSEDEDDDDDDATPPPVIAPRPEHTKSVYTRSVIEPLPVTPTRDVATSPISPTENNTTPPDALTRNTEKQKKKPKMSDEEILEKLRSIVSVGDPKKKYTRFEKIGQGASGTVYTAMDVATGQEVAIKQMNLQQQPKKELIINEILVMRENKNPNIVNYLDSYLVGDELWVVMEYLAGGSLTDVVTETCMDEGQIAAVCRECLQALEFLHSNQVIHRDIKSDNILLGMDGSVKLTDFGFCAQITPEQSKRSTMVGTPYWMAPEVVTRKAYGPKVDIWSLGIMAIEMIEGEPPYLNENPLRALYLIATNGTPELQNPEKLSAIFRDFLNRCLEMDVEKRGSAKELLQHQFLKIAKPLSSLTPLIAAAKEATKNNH

[15] = target: cGMP-dependent protein kinase 1 (Homo sapiens) (UniProt Q13976); test: Inhibition of PRKG1 (unknown origin) assessed as remaining activity at 1 uM by Kinome scan method relative to control
[16] = target: Vascular endothelial growth factor receptor 2 (Homo sapiens) (UniProt P35968); test: Inhibition of VEGFR2 (unknown origin) assessed as remaining activity at 1 uM by Kinome scan method relative to control
Chain of Vascular endothelial growth factor receptor 2 (Homo sapiens) (P35968 whole entry): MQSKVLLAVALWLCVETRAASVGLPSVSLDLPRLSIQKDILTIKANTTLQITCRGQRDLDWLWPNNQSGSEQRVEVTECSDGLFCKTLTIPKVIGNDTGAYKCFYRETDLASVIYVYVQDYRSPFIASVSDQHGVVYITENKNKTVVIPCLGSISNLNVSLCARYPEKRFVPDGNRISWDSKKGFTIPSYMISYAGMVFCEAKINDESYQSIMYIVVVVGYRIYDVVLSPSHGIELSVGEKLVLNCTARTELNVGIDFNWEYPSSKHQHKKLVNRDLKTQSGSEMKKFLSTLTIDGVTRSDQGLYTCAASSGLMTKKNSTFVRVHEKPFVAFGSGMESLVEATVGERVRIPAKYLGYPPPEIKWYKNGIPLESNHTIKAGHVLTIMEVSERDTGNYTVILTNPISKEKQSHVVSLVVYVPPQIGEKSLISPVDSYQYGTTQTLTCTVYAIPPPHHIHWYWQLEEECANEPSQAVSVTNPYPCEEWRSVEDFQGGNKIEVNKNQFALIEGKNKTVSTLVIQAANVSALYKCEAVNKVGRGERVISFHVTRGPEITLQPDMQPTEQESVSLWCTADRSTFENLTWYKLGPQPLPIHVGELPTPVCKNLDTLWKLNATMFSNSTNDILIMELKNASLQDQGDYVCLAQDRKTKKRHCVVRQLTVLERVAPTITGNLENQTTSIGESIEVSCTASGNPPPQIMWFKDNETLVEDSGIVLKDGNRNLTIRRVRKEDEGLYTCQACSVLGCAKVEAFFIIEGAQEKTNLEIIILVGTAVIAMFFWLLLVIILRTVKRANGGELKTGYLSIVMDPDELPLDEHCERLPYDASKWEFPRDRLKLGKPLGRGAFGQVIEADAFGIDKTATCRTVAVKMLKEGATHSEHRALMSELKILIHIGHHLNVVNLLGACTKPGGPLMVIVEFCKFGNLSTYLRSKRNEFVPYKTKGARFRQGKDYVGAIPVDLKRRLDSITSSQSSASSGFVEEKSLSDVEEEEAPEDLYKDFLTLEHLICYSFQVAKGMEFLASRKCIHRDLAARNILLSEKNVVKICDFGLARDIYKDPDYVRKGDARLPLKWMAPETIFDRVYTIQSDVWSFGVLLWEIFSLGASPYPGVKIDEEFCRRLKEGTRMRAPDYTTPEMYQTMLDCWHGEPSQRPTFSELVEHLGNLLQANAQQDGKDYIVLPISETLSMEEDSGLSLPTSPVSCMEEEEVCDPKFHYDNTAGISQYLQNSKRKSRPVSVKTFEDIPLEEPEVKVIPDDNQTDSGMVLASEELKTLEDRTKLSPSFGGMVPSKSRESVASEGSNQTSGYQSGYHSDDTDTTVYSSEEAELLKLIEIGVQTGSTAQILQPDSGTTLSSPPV

[17] = target: Serine/threonine-protein kinase 32B (Homo sapiens) (UniProt Q9NY57); test: Inhibition of YANK2 (unknown origin) assessed as remaining activity at 1 uM by Kinome scan method relative to control
[18] = target: Mitogen-activated protein kinase kinase kinase 19 (Homo sapiens) (UniProt Q56UN5); test: Inhibition of YSK4 (unknown origin) assessed as remaining activity at 1 uM by Kinome scan method relative to control
[19] = Inhibition of recombinant His-tagged full-length MST1 D109A mutant (unknown origin) expressing in Escherichia coli assessed as MOB1 phosphorylation level incubated for 15 min by immunoblot analysis; parameters: species or system Homo sapiens
Mus musculus [20] = test: In vivo inhibition of MST1/2 in wild-type Mst1fl/fl Mst2fl/fl mouse assessed as decrease in YAP phosphorylation level at 1 mg/kg, ip administrated daily for 7 days by immunoblot analysis; assay type: functional, organism-based; settings: Liver, time 7.0 day
Mus musculus [21] = test: Anti-colitis activity against DSS-induced mouse assessed as suppression in disease activity index at 1 mg/kg, ip administrated daily for over 1 to 21 days; assay type: functional, organism-based; settings: time 1-21 day
Summary of the method: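 Colitis was induced in wild-type mice with DSS on days 1–7, with vehicle or 1 mg/kg daily (n = 12 per group). Disease activity index (diarrhea, rectal bleeding) was scored daily over days 1–21. Student's t test at each time point.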

CN1C(=O)c2sccc2N(C)c2nc(Nc3ccc(S(N)(=O)=O)cc3)ncc21
IC50 [1]: 280 nM | Activity [2]: 100% | Activity [3]: 73% | Activity [4]: 100% | Activity [5]: 97% | Activity [6]: 100% | Activity [7]: 85% | Activity [8]: 85% | Activity [9]: 100% | Activity [10]: 92% | Activity [11]: 99% | Activity [12]: 100% | Activity [13]: 82% | Activity [14]: 100% | Activity [15]: 98% | Activity [16]: 100% | Activity [17]: 100% | Activity [18]: 42% | IC50 [19]: 753 nM | inhibition (Mus musculus [20]): Active | Activity (Mus musculus [21]): Active

From ChEMBL document CHEMBL5705905, “Pharmacological targeting of kinases MST1 and MST2 augments tissue repair and regeneration” (Sci Transl Med, 2016)
